The source made the active and inactive calls.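 How the source made its calls: active means peak KCNK3 inhibition above a set limit at some dose, plus a fitted dose-response curve; inactive means no KCNK3 inhibition, or no dose-response curve.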
Biological target: Potassium channel subfamily K member 3 (Rattus norvegicus) (UniProt O54912)
Test: KCNK3 off-target potassium flux block – cell-based, FluxOR thallium flux, CRC set 2, selectivity assay for KCNK9 inhibitor project, SAR follow-up (AID 623912)
Conditions: KCNK3-expressing cells, FluxOR thallium flux fluorescence; for flux ratio, lower = inhibition: at 3 µM (top of the series)
In short: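 Assay system: tetracycline-induced CHO cells expressing rat KCNK3 potassium channel. Probe or stimulus: Tl+/K+ sulfate stimulus buffer (5x stock). Dosing: concentration series of compound. Incubation: dye 90 min, compound 20 min, both room temperature. Measured by: FluxOR Tl+ flux fluorescence. Evaluation: IC50 from normalized flux signal. Replicates: duplicate or more.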

Sequence of Potassium channel subfamily K member 3 (Rattus norvegicus) (O54912 whole entry, looked up): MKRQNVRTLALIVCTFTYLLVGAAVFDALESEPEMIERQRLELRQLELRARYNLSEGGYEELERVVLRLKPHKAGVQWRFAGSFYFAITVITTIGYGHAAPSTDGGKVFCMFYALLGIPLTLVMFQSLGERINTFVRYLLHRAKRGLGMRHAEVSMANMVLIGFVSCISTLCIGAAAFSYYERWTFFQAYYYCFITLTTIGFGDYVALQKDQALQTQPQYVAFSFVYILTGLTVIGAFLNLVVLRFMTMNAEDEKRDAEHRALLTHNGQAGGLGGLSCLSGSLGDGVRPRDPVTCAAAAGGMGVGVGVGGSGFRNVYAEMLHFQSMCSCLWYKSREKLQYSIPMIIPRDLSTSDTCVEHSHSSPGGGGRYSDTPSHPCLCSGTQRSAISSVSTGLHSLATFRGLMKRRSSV

Row | SMILES | IC50 | flux ratio, lower = inhibition
1 | Cc1cccc(C(=O)Nc2cccc(NC(=O)c3ccc(N(C)C)cc3)c2)c1 | 145 nM | 
2 | O=C(Nc1ccccc1Cl)c1cccc(NC(=O)C2CCCC2)c1 | 202 nM | 
3 | COc1cccc(C(=O)Nc2cccc(NC(=O)c3ccccc3)c2)c1 | 212 nM | 
4 | Cc1cccc(C(=O)Nc2ccccc2NC(=O)c2ccccc2)c1 | 260 nM | 
5 | Cc1cccc(C(=O)Nc2cccc(NC(=O)c3ccc(Cl)cc3)c2)c1 | 149 nM | 
6 | CC(C1CC2CCC1C2)n1c(-c2ccco2)n[nH]c1=O (centres undefined) | 181 nM | 
7 | O=C(Nc1cccc(NC(=O)c2ccc(C(F)(F)F)cc2)c1)c1ccccc1 |  | inactive
8 | CC(C1CC2CCC1C2)n1c(-c2ccccc2F)n[nH]c1=S (centres undefined) | 2200 nM | 
9 | CCOc1ccccc1NC(=O)c1cccc(NC(=O)C(C)(C)C)c1 | 1320 nM | 
10 | COc1ccc(C(=O)CSc2nnc(-c3ccco3)n2C(C)C2CC3CCC2C3)cc1OC (centres undefined) | 2080 nM | 
11 | O=C(Nc1cccc(NC(=O)c2ccoc2)c1)c1ccccc1 | 799 nM | 
12 | Cc1cccc(NC(=O)c2cccc(NC(=O)c3ccccc3)c2)c1 |  | inactive
13 | CSc1nnc(-c2ccco2)n1C(C)C1CC2CCC1C2 (centres undefined) | 873 nM | 
14 | CC(C1CC2CCC1C2)n1c(-c2ccccn2)n[nH]c1=S (centres undefined) | 1300 nM | 
15 | CC(C1CC2CCC1C2)n1c(-c2ccco2)n[nH]c1=S (centres undefined) | 341 nM | 
16 | CCOc1ccccc1NC(=O)c1cccc(NC(=O)c2ccc(C(F)(F)F)cc2)c1 | 220 nM | 
17 | CC(c1ccco1)n1c(-c2ccoc2)n[nH]c1=S (centres undefined) |  | inactive
18 | O=C(Nc1cccc(NC(=O)c2ccncc2)c1)c1ccccc1 | 249 nM | 
19 | O=C(Nc1cccc(NC(=O)c2ccc(F)cc2)c1)c1ccccc1 | 306 nM | 
20 | CC(c1ccccc1)n1c(-c2ccco2)n[nH]c1=S (centres undefined) | 567 nM | 
21 | S=c1[nH]nc(-c2ccco2)n1CC1CC2CCC1C2 (centres undefined) | 915 nM | 

Row | SMILES | IC50 | flux ratio, lower = inhibition
22 | CC(C1CC2CCC1C2)n1c(-c2cccn2C)n[nH]c1=S (centres undefined) | 1080 nM | 
23 | COc1ccccc1NC(=O)c1cccc(NC(=O)C2CCCC2)c1 | 238 nM | 
24 | Cc1cccc(C(=O)Nc2cccc(NC(=O)c3ccccc3OCC(C)C)c2)c1 | 206 nM | 
25 | COc1ccccc1C(=O)Nc1cccc(NC(=O)c2ccccc2)c1 | 222 nM | 
26 | O=C(Nc1cccc(NC(=O)c2cccnc2)c1)c1ccccc1 | 1290 nM | 
27 | Cc1cccc(S(=O)(=O)Nc2cccc(NC(=O)c3ccccc3)c2)c1 | 1450 nM | 
28 | CC(C1CC2CCC1C2)n1c(-c2ccco2)nnc1C(F)(F)F (centres undefined) | 1180 nM | 
29 | CC(C1CC2CCC1C2)n1c(-c2ccc(Cl)cc2)n[nH]c1=S (centres undefined) | 240 nM | 
30 | Cc1cccc(C(=O)Nc2cccc(NC(=O)c3ccco3)c2)c1 | 143 nM | 
31 | COc1ccc(C(=O)Nc2cccc(NC(=O)c3cccc(C)c3)c2)cc1 | 1330 nM | 
32 | CCOc1ccccc1NC(=O)c1cccc(NC(=O)c2ccc(OC)cc2)c1 | 300 nM | 
33 | COc1cccc(OC)c1C(=O)Nc1cccc(NC(=O)c2cccc(C)c2)c1 | 148 nM | 
34 | Cc1cccc(C(=O)Nc2cccc(C(=O)Nc3ccccc3)c2)c1 | 850 nM | 
35 | Cc1cccc(C(=O)Nc2cccc(NC(=O)c3ccc(C(F)(F)F)cc3)c2)c1 |  | inactive
36 | CCOc1ccccc1NC(=O)c1cccc(NC(=O)C2CC2)c1 | 1070 nM | 
37 | Cc1cccc(C(=O)Nc2cccc(NC(=O)c3ccccc3C(C)C)c2)c1 | 328 nM | 
38 | O=C(Nc1cccc(NC(=O)c2ccsc2)c1)c1ccccc1 | 162 nM | 
39 | COc1ccc(-c2n[nH]c(=S)n2C(C)C2CC3CCC2C3)cc1 (centres undefined) |  | inactive
40 | CCOc1ccccc1NC(=O)c1cccc(NC(=O)c2ccccc2C)c1 | 140 nM | 
41 | CCOc1ccccc1NC(=O)c1cccc(NC(=O)c2ccc(Cl)cc2)c1 | 139 nM | 
42 | COc1ccc(C(=O)Nc2cccc(NC(=O)c3ccccc3)c2)cc1 | 2270 nM | 

Further compounds by falling IC50, results first:

Row | IC50 | flux ratio, lower = inhibition | SMILES
43 | 134 nM |  | CCOc1ccccc1NC(=O)c1cccc(NC(=O)c2ccc(C)cc2)c1
44 | 129 nM |  | CCOc1ccccc1NC(=O)c1cccc(NC(=O)C2CCCO2)c1 (centres undefined)
45 | 121 nM |  | CCOc1ccccc1NC(=O)c1cccc(NC(=O)c2ccccc2)c1
46 | 120 nM |  | O=C(Nc1cccc(NC(=O)c2cccc(Cl)c2)c1)c1ccccc1
47 | 110 nM |  | COc1cc(OC)cc(-c2n[nH]c(=S)n2C(C)C2CC3CCC2C3)c1 (centres undefined)
48 | 108 nM |  | CCOc1ccccc1C(=O)Nc1cccc(NC(=O)C2CCCC2)c1
49 | 106 nM |  | COc1cccc(-c2nnc(S(C)(=O)=O)n2C(C)C2CC3CCC2C3)c1 (centres undefined)
50 | 104 nM |  | Cc1ccccc1C(=O)Nc1cccc(NC(=O)c2ccccc2)c1
51 | 102 nM |  | COc1ccccc1-c1n[nH]c(=S)n1C(C)C1CC2CCC1C2 (centres undefined)
52 | 92.2 nM |  | CC(C)n1c(-c2ccco2)n[nH]c1=S
53 | 90.8 nM |  | Cc1cccc(C(=O)Nc2cccc(NC(=O)c3ccccc3C)c2)c1
54 | 86 nM |  | COc1ccccc1NC(=O)c1cccc(NC(=O)C2CCCCC2)c1
55 | 85.8 nM |  | O=C(Nc1cccc(NC(=O)c2ccccn2)c1)c1ccccc1
56 | 82 nM |  | CC(C1CC2CCC1C2)n1c(-c2cccc(F)c2)n[nH]c1=S (centres undefined)
57 | 79.2 nM |  | O=C(Nc1cccc(NC(=O)C2CCCCC2)c1)c1ccccc1
58 | 70.2 nM |  | CCOc1ccc(NC(=O)c2cccc(NC(=O)C3CCCC3)c2)cc1
59 | 68.3 nM |  | CCOc1ccccc1NC(=O)c1cccc(NC(=O)C2CCCC2)c1
60 | 66.9 nM |  | CCOc1ccccc1NC(=O)c1cccc(NC(=O)C2CCCCC2)c1
61 | 64 nM |  | COc1ccccc1NC(=O)c1cccc(NC(=O)c2ccccc2)c1
62 | 44.2 nM |  | O=C(Nc1cccc(NC(=O)c2cccc(F)c2)c1)c1ccccc1
63 | 44 nM |  | CC(C1CCCCC1)n1c(-c2ccco2)n[nH]c1=S (centres undefined)

Row | IC50 | flux ratio, lower = inhibition | SMILES
64 | 36.5 nM |  | O=C(Nc1cccc(NC(=O)c2ccco2)c1)c1ccccc1
65 | 31 nM |  | COc1cccc(C(=O)Nc2cccc(NC(=O)c3cccc(C)c3)c2)c1
66 | 29.6 nM |  | Cc1cccc(C(=O)Nc2cccc(NC(=O)c3cccc(C)c3)c2)c1
67 | 29.5 nM |  | CCOc1ccccc1NC(=O)c1cccc(NC(=O)c2ccccc2C(F)(F)F)c1
68 | 29.4 nM |  | O=C(Nc1cccc(NC(=O)c2cccs2)c1)c1ccccc1
69 | 27 nM |  | Cc1cccc(C(=O)Nc2cccc(NC(=O)c3ccncc3)c2)c1
70 | 23 nM |  | Cc1cccc(C(=O)Nc2cccc(NC(=O)c3ccccc3Cl)c2)c1
71 | 20 nM |  | CC(C1CC2CCC1C2)n1c(-c2cccc(Cl)c2)n[nH]c1=S (centres undefined)
72 | 18 nM |  | CC(C1CC2CCC1C2)n1c(-c2cccs2)n[nH]c1=S (centres undefined)
73 | 18 nM |  | O=C(Nc1cccc(NC(=O)c2ccccc2)c1)c1ccccc1
74 | 17 nM |  | CCOc1ccccc1NC(=O)c1cccc(NC(=O)c2cccc(C)c2)c1
75 | 17 nM |  | Cc1cccc(C(=O)Nc2cccc(NC(=O)C3CCCCC3)c2)c1
76 | 15 nM |  | COc1cccc(-c2n[nH]c(=S)n2C(C)C2CC3CCC2C3)c1OC (centres undefined)
77 | 11 nM |  | Cc1cccc(C(=O)Nc2cccc(NC(=O)c3cccc(C(F)(F)F)c3)c2)c1
78 | 10 nM |  | COc1ccccc1C(=O)Nc1cc(NC(=O)c2ccccc2C(C)C)ccc1F
79 | 9.67 nM |  | COc1ccccc1C(=O)Nc1cccc(NC(=O)c2ccccc2OC)c1
80 | 8 nM |  | COc1ccccc1NC(=O)c1cccc(NC(=O)c2ccccc2OC)c1
81 | 7 nM |  | COc1ccccc1C(=O)Nc1cccc(NC(=O)c2ccccc2C(C)C)c1
82 | 6 nM |  | CC(C1CC2CCC1C2)N(C)C(=O)c1ccco1 (centres undefined)
83 | 3 nM |  | COc1ccccc1C(=O)Nc1cccc(NC(=O)c2cccc3ccccc23)c1
84 | 3 nM |  | Cc1cccc(C(=O)Nc2cccc(NC(=O)c3cccc(Cl)c3)c2)c1
